Converted amounts (≈) assume the structure as drawn. Some results are limits rather than exact numbers.

Data set [1] relates to Candida albicans. Kind of data set: Compound is evaluated for disk diffusion assay of the activity against Candida albicans B-311 at 25.0 ug/disk. Type of data set: functional. The essentials: (§1)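 Cells grown 7 h at 37 °C in trypticase soy broth with shaking at 250 rpm. 1 mL of culture was seeded into 1 L of yeast carbon base agar with lysine 200 µg/mL, and 15 mL was poured per plate. Peptides in water were loaded onto 6.35-mm paper disks. Plates were incubated 24 h at 37 °C and inhibition zones read.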

The subject of data set [2] is Candida albicans. Briefly: Compound is evaluated for disk diffusion assay of the activity against Candida albicans B-311 at 3.0 ug/disk. Type of data set: functional. The essentials: as §1
For orientation: In agar diffusion tests the substance spreads into inoculated agar from a disc or well.

For data set [3], the system named is Candida albicans. Briefly: Compound is evaluated for disk diffusion assay of the activity against Candida albicans B-311 at 6.0 ug/disk. The data set is classed as functional. The essentials:
as §1

Data set [4] relates to Candida albicans. Kind of data set: Compound is evaluated for minimum inhibitory concentrations against Candida albicans strain B311. Type of data set: functional. Summed up:
(§2)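 Twofold broth dilution in yeast carbon base medium with lysine 200 µg/mL. Final inoculum was approximately 10^4-10^5 cfu/mL, incubated overnight at 37 °C. MIC was taken as the lowest concentration giving complete growth inhibition.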

Data set [5] relates to Candida albicans. Briefly: Compound is evaluated for minimum inhibitory concentrations against Candida albicans strain BC759. The data set is classed as functional. Summed up: as §2
For data set [6], the system named is Candida albicans. Kind of data set: Compound is evaluated for minimum inhibitory concentrations against Candida albicans strain 3153A. Type of data set: functional. Summed up:
as §2

Data set [7] deals with Candida albicans. Kind of data set: Compound is evaluated for disk diffusion assay of the activity against Candida albicans B-311 at […]. Type of data set: functional.
For data set [8], the system named is Candida albicans. Briefly: Compound is evaluated for disk diffusion assay of the activity against Candida albicans B-311 at 1.5 ug/disk. The data set is classed as functional. The essentials:
as §1

For data set [9], the species on record is Homo sapiens. Briefly: Stability in human serum at the time of zero(0) hours, stability was measured by in the form of percent Fluoro uracil. Type of data set: ADME. Summed up:
(§3)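 A 1:1 mixture of the L,L and L,D peptide diastereomers was added as powder to undiluted serum at 0.5 mg/mL and held at 37 °C. Samples were taken at time points, filtered through glass fiber, and analysed by reversed-phase (RP-18) HPLC. Values are the increase in percent free 5-FU.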

Data set [10] is filed under the species Homo sapiens. Kind of data set: Stability in human serum at the time of 50 hours, stability was measured by in the form of percent Fluoro uracil. The data set is classed as ADME. Summed up: as §3
Data set [11] is described as follows: Stability in water (H20) at the time of zero(0) hours, stability was measured by in the form of percent Fluoro uracil. Type of data set: physicochemical. The settings on record: buffer. Summed up:
(§4)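 A 1:1 mixture of the L,L and L,D peptide diastereomers was added at 0.5 mg/mL to distilled water and kept at 23 °C. Samples were taken over time, filtered through glass fiber, and analysed by RP-18 HPLC. Values are the percent free 5-FU formed.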

Data set [12] relates to Escherichia coli. Kind of data set: 2 mg/disk of dialanine was codisked on the compound and evaluated for antagonistic activity against Escherichia coli M2626,at […]. Type of data set: functional.
Data set [13] is filed under the species Mus musculus. Briefly: Stability in mouse serum at the time of 2.5 hours, stability was measured by in the form of percent Fluoro uracil. Type of data set: ADME. The essentials: as §3
The subject of data set [14] is Escherichia coli. Kind of data set: Compound is evaluated for antagonistic activity against Escherichia coli M2626 at 6.0 ug/disk. The data set is classed as functional. Summed up:
(§5)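 Disk diffusion on E. coli seeded agar plates. Culture grown in trypticase soy broth for 7 h at 37 °C with shaking at 250 rpm, then 1 mL per litre of agar medium; plates made as for C. albicans but with M-9 medium. Peptide in water absorbed onto 6.35-mm paper disks. Antagonism tested by placing a second disk with noninhibitory di- or tripeptide over the test disk. Plates incubated 24 h at 37 °C; inhibition zones read.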

The subject of data set [15] is Escherichia coli. Kind of data set: Compound is evaluated for antagonistic activity against Escherichia coli M2626 at 1.5 ug/disk. Type of data set: functional. Summed up: as §5
In data set [16] the test system is Escherichia coli. Kind of data set: 2 mg/disk of dialanine was codisked on the compound and evaluated for antagonistic activity against Escherichia coli M2626,at 6.0 ug/disk. The data set is classed as functional. Summed up:
as §5

Data set [17] concerns Escherichia coli. Kind of data set: Compound is evaluated for antagonistic activity against Escherichia coli M2626 at 3.0 ug/disk. Type of data set: functional. The essentials: as §5
For data set [18], the system named is Escherichia coli. Kind of data set: Compound is evaluated for antagonistic activity against Escherichia coli M2626 at […]. Type of data set: functional.
Data set [19] is filed under the species Homo sapiens. Kind of data set: Stability in human serum at the time of 0.5 hours, stability was measured by in the form of percent Fluoro uracil. Type of data set: ADME. Summed up:
as §3

The species named for data set [20] is Homo sapiens. Briefly: Stability in human serum at the time of 1.5 hours, stability was measured by in the form of percent Fluoro uracil. Type of data set: ADME. Summed up: as §3
In data set [21] the test system is Escherichia coli. Kind of data set: 2 mg/disk of dialanine was codisked on the compound and evaluated for antagonistic activity against Escherichia coli M2626,at 3.0 ug/disk. The data set is classed as functional. Summed up: as §5
The species named for data set [22] is Homo sapiens. Kind of data set: Stability in human serum at the time of 24 hours, stability was measured by in the form of percent Fluoro uracil. Type of data set: ADME. The essentials: as §3
The nature of data set [23]: Stability in water (H20) at the time of 240 hours, stability was measured by in the form of percent Fluoro uracil. The data set is classed as physicochemical. The settings on record: buffer. The essentials: as §4
For data set [24], the species on record is Mus musculus. Kind of data set: Stability in mouse serum at the time of 0.5 hours, stability was measured by in the form of percent Fluoro uracil. The data set is classed as ADME. Summed up:
as §3

Data set [25] relates to Escherichia coli. Kind of data set: 2 mg/disk of dialanine was codisked on the compound and evaluated for antagonistic activity against Escherichia coli M2626,at 1.5 ug/disk. The data set is classed as functional. The essentials:
as §5

For data set [26], the species on record is Mus musculus. Briefly: Stability in mouse serum at the time of zero(0) hours, stability was measured by in the form of percent Fluoro uracil. The data set is classed as ADME. The essentials: as §3
For data set [27], the species on record is Mus musculus. Briefly: Stability in mouse serum at the time of 1.5 hours, stability was measured by in the form of percent Fluoro uracil. The data set is classed as ADME. The essentials:
as §3

The species entered for data set [28] is Homo sapiens. Kind of data set: Stability in human serum at the time of 5 hours, stability was measured by in the form of percent Fluoro uracil. The data set is classed as ADME. Summed up: as §3
The species named for data set [29] is Mus musculus. Kind of data set: Stability in mouse serum at the time of 24 hours, stability was measured by in the form of percent Fluoro uracil. Type of data set: ADME. The essentials: as §3
For data set [30], the species on record is Mus musculus. Briefly: Stability in mouse serum at the time of 5 hours, stability was measured by in the form of percent Fluoro uracil. Type of data set: ADME. Summed up: as §3
The subject of data set [31] is Escherichia coli. Kind of data set: Compound is evaluated for antagonistic activity against Escherichia coli M2626 at 25.0 ug/disk. The data set is classed as functional. The essentials:
as §5

Where [32] appears, read: Candida albicans, read-out: MIC.

For orientation: MIC means the least concentration at which growth counts as inhibited. Take `C[C@H](N)C(=O)N[C@@H](C(=O)O)n1cc(F)c(=O)[nH]c1=O` (stereo in doubt; 8a(L,L)): the Activity in the data set on Candida albicans [1] was 30; in the data set with Candida albicans [2] it was 20; in the data set on Candida albicans [3], 22; with Candida albicans [7] it was 26; with Candida albicans [8], 16. The minimal inhibitory concentration (MIC) with Candida albicans [4] was 12.5 µg/mL (≈ 45.6 µM); against Candida albicans [5], 1.6 µg/mL (≈ 5.83 µM); with Candida albicans [6], 12.5 µg/mL (≈ 45.6 µM).

For the molecule `C[C@H](N)C(=O)NC(C(=O)O)n1cc(F)c(=O)[nH]c1=O` (some centres undefined), the Serum stability stood at 0 in the data set filed under Homo sapiens [9]; 25 in the data set listed under Homo sapiens [10]; 0 in [11]; 36 in the data set listed under Mus musculus [13]; 3 in the data set listed under Homo sapiens [19]; 7 in the data set listed under Homo sapiens [20]. Moreover, the Serum stability in the data set listed under Homo sapiens [22] is listed as 16; in data set [23] it was 9; in the data set filed under Mus musculus [24], 12; in the data set filed under Mus musculus [26], 0; in the data set listed under Mus musculus [27] it was 27; in the data set filed under Homo sapiens [28], 15. Besides, the Serum stability in the data set listed under Mus musculus [29] was found to be 53; in the data set listed under Mus musculus [30] it was 43. Besides, the Zone size turned out to be 0 mm with Escherichia coli [12]; 27 mm with Escherichia coli [14]; 22 mm with Escherichia coli [15]; 0 mm with Escherichia coli [16]; 25 mm in the data set on Escherichia coli [17]; 26 mm in the data set on Escherichia coli [18]. In addition, the Zone size in the data set with Escherichia coli [21] stood at 0 mm; in the data set on Escherichia coli [25], 0 mm; in the data set with Escherichia coli [31] it was 31 mm. Also, the figures for the MIC in the data set on Candida albicans [4] (setting [32]), in the data set with Candida albicans [5] (setting [32]) and with Candida albicans [6] (setting [32]) were 25 µg/mL (≈ 91.2 µM), 6.3 µg/mL (≈ 23 µM) and 25 µg/mL (≈ 91.2 µM), respectively.

In the case of `C[C@H](N)C(=O)N[C@@H](C(=O)O)n1cc(F)c(=O)[nH]c1=O` (stereo in doubt; 8b(L,D)), the Activity in the data set with Candida albicans [1], in the data set with Candida albicans [2], in the data set with Candida albicans [3], in the data set with Candida albicans [7] and in the data set with Candida albicans [8] was 0 in each case. In addition, the minimal inhibitory concentration (MIC) against Candida albicans [4], in the data set with Candida albicans [5] and in the data set on Candida albicans [6] was >100 µg/mL in each case.

As for `O=c1[nH]cc(F)c(=O)[nH]1` [FLUOROURACIL], the Activity in the data set on Candida albicans [1] amounted to 44; in the data set on Candida albicans [2], 30; in the data set with Candida albicans [3] it was 30; in the data set with Candida albicans [7], 40; in the data set with Candida albicans [8], 22. Further, the Zone size with Escherichia coli [12] was found to be 41 mm; with Escherichia coli [14], 40 mm; in the data set on Escherichia coli [15], 33 mm; with Escherichia coli [16], 40 mm; with Escherichia coli [17], 38 mm; in the data set with Escherichia coli [18], 41 mm. The Zone size came out at 38 mm in the data set with Escherichia coli [21], 33 mm in the data set on Escherichia coli [25] and 46 mm with Escherichia coli [31]. The minimum inhibitory concentration (MIC) with Candida albicans [4] (setting [32]) is 4 µg/mL (≈ 30.8 µM); in the data set with Candida albicans [5] (setting [32]), 1 µg/mL (≈ 7.69 µM); in the data set with Candida albicans [6] (setting [32]) it was 1 µg/mL (≈ 7.69 µM).

For the origin of these results see ChEMBL document CHEMBL1122734, “A novel peptide delivery system involving peptidase activated prodrugs as antimicrobial agents. Synthesis and biological activity of peptidyl derivatives of 5-fluorouracil” (J Med Chem, 1984).
